Consider seven molecules from ChEMBL document CHEMBL1144541, “Antinociceptive and antiinflammatory activities and QSAR studies on 2-substituted-4,5-diphenyl-1H-imidazoles” (2007).

For the first test, the system named is Mus musculus. In words: Antinociceptive activity in ip dosed Swiss albino mouse assessed as latency time after 30 mins by hot plate method. The format is functional. In a few lines:
(§1)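 Swiss albino mice (20–25 g) were housed 7 days at 30 ± 1 °C before testing, in groups of six. Compounds were given ip at 9.5–12.58 mg/kg as a 0.2% Tween suspension. Mice were placed on a 55 ± 0.5 °C hot plate before dosing and at 15, 30, 60 and 120 min after dosing, with a 15 s cut-off. Significance was assessed by Student's t test.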
Consider `O=[N+]([O-])c1ccccc1-c1nc(-c2ccccc2)c(-c2ccccc2)[nH]1`, for which the Activity is 4.62 s.

With `COc1cc(-c2nc(-c3ccccc3)c(-c3ccccc3)[nH]2)ccc1O`, the Activity is listed as 6.2 s.

For `Cc1ccc(-c2nc(-c3ccccc3)c(-c3ccccc3)[nH]2)cc1`, the Activity was determined as 4.62 s.

In the case of `CN(C)c1ccc(-c2nc(-c3ccccc3)c(-c3ccccc3)[nH]2)cc1`, the Activity is 7.16 s.

`Cc1cccc(-c2nc(-c3ccccc3)c(-c3ccccc3)[nH]2)c1`: the Activity was 4.63 s.

Take `Oc1ccc(-c2nc(-c3ccccc3)c(-c3ccccc3)[nH]2)cc1`: the Activity amounted to 7.21 s.

As for `COc1cccc(-c2nc(-c3ccccc3)c(-c3ccccc3)[nH]2)c1`, the Activity is reported as 6.15 s.

For the next test, the system named is Mus musculus. The experiment in a line: Antinociceptive activity in ip dosed Swiss albino mouse assessed as latency time after 120 mins by tail flick method. The format is functional. In a few lines: (§2)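 Swiss albino mice (20–25 g) received compounds ip at 9.5–12.58 mg/kg in 0.2% Tween suspension. Tail-flick latency to radiant heat was measured, with stimulus intensity set to give a 3–4 s baseline. Readings were taken just before injection and at 15, 30, 60 and 120 min after. Significance was assessed by Student's t test.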
Turning to `O=[N+]([O-])c1ccccc1-c1nc(-c2ccccc2)c(-c2ccccc2)[nH]1`, the Activity was 4.39 s.

Take `COc1cc(-c2nc(-c3ccccc3)c(-c3ccccc3)[nH]2)ccc1O`: the Activity was found to be 8.34 s.

Turning to `Cc1ccc(-c2nc(-c3ccccc3)c(-c3ccccc3)[nH]2)cc1`, the Activity worked out at 4.89 s.

Take `CN(C)c1ccc(-c2nc(-c3ccccc3)c(-c3ccccc3)[nH]2)cc1`: the Activity is listed as 10.18 s.

For `Cc1cccc(-c2nc(-c3ccccc3)c(-c3ccccc3)[nH]2)c1`, the Activity stood at 5.93 s.

With `Oc1ccc(-c2nc(-c3ccccc3)c(-c3ccccc3)[nH]2)cc1`, the Activity amounted to 10.33 s.

For `COc1cccc(-c2nc(-c3ccccc3)c(-c3ccccc3)[nH]2)c1`, the Activity is 7.99 s.

The subject of another test is Mus musculus. The experiment in a line: Antinociceptive activity in ip dosed Swiss albino mouse assessed as latency time by hot plate method. The format is functional. In a few lines:
as §1
Regarding `O=[N+]([O-])c1ccccc1-c1nc(-c2ccccc2)c(-c2ccccc2)[nH]1`, the Activity stood at 4.5 s.

As to `COc1cc(-c2nc(-c3ccccc3)c(-c3ccccc3)[nH]2)ccc1O`, the Activity was determined as 4.68 s.

For the molecule `Cc1ccc(-c2nc(-c3ccccc3)c(-c3ccccc3)[nH]2)cc1`, the Activity is given as 4.35 s.

With `CN(C)c1ccc(-c2nc(-c3ccccc3)c(-c3ccccc3)[nH]2)cc1`, the Activity came out at 4.5 s.

`Cc1cccc(-c2nc(-c3ccccc3)c(-c3ccccc3)[nH]2)c1`: the Activity was 4.56 s.

As for `Oc1ccc(-c2nc(-c3ccccc3)c(-c3ccccc3)[nH]2)cc1`, the Activity was determined as 4.55 s.

For the molecule `COc1cccc(-c2nc(-c3ccccc3)c(-c3ccccc3)[nH]2)c1`, the Activity turned out to be 4.67 s.

The next test has as its system Mus musculus. In words: Antinociceptive activity in ip dosed Swiss albino mouse assessed as latency time after 60 mins by hot plate method. The format is functional. In a few lines: as §1
As for `O=[N+]([O-])c1ccccc1-c1nc(-c2ccccc2)c(-c2ccccc2)[nH]1`, the Activity amounted to 4.67 s.

As for `COc1cc(-c2nc(-c3ccccc3)c(-c3ccccc3)[nH]2)ccc1O`, the Activity was determined as 7.92 s.

Regarding `Cc1ccc(-c2nc(-c3ccccc3)c(-c3ccccc3)[nH]2)cc1`, the Activity is listed as 4.83 s.

Take `CN(C)c1ccc(-c2nc(-c3ccccc3)c(-c3ccccc3)[nH]2)cc1`: the Activity was found to be 8.33 s.

On to `Cc1cccc(-c2nc(-c3ccccc3)c(-c3ccccc3)[nH]2)c1`, for which the Activity was found to be 4.67 s.

Take `Oc1ccc(-c2nc(-c3ccccc3)c(-c3ccccc3)[nH]2)cc1`: the Activity is 8.63 s.

In the case of `COc1cccc(-c2nc(-c3ccccc3)c(-c3ccccc3)[nH]2)c1`, the Activity stood at 7.42 s.

A further test relates to Mus musculus. The experiment in a line: Antinociceptive activity in ip dosed Swiss albino mouse assessed as latency time after 15 mins by tail flick method. It counts as functional. In a few lines: as §2
With `O=[N+]([O-])c1ccccc1-c1nc(-c2ccccc2)c(-c2ccccc2)[nH]1`, the Activity turned out to be 4.1 s.

On to `COc1cc(-c2nc(-c3ccccc3)c(-c3ccccc3)[nH]2)ccc1O`, for which the Activity is reported as 4.12 s.

For the molecule `Cc1ccc(-c2nc(-c3ccccc3)c(-c3ccccc3)[nH]2)cc1`, the Activity was 4.14 s.

Consider `CN(C)c1ccc(-c2nc(-c3ccccc3)c(-c3ccccc3)[nH]2)cc1`, for which the Activity is on record as 4.45 s.

Consider `Cc1cccc(-c2nc(-c3ccccc3)c(-c3ccccc3)[nH]2)c1`, for which the Activity is reported as 4.1 s.

In the case of `Oc1ccc(-c2nc(-c3ccccc3)c(-c3ccccc3)[nH]2)cc1`, the Activity is listed as 4.48 s.

Consider `COc1cccc(-c2nc(-c3ccccc3)c(-c3ccccc3)[nH]2)c1`, for which the Activity is 4.12 s.

For another test, the system named is Mus musculus. In words: Antinociceptive activity in ip dosed Swiss albino mouse assessed as latency time after 120 mins by hot plate method. It counts as functional. In a few lines:
as §1
Turning to `O=[N+]([O-])c1ccccc1-c1nc(-c2ccccc2)c(-c2ccccc2)[nH]1`, the Activity stood at 4.71 s.

As for `COc1cc(-c2nc(-c3ccccc3)c(-c3ccccc3)[nH]2)ccc1O`, the Activity is given as 8.99 s.

Turning to `Cc1ccc(-c2nc(-c3ccccc3)c(-c3ccccc3)[nH]2)cc1`, the Activity is on record as 4.82 s.

On to `CN(C)c1ccc(-c2nc(-c3ccccc3)c(-c3ccccc3)[nH]2)cc1`, for which the Activity came out at 10.3 s.

In the case of `Cc1cccc(-c2nc(-c3ccccc3)c(-c3ccccc3)[nH]2)c1`, the Activity is on record as 5.72 s.

As for `Oc1ccc(-c2nc(-c3ccccc3)c(-c3ccccc3)[nH]2)cc1`, the Activity is reported as 10.33 s.

With `COc1cccc(-c2nc(-c3ccccc3)c(-c3ccccc3)[nH]2)c1`, the Activity amounted to 8.79 s.

The test system of the next test is Mus musculus. The experiment in a line: Antinociceptive activity in ip dosed Swiss albino mouse assessed as latency time after 15 mins by hot plate method. The format is functional. In a few lines: as §1
`O=[N+]([O-])c1ccccc1-c1nc(-c2ccccc2)c(-c2ccccc2)[nH]1`: the Activity is 4.52 s.

On to `COc1cc(-c2nc(-c3ccccc3)c(-c3ccccc3)[nH]2)ccc1O`, for which the Activity was found to be 5.23 s.

Turning to `Cc1ccc(-c2nc(-c3ccccc3)c(-c3ccccc3)[nH]2)cc1`, the Activity turned out to be 4.5 s.

`CN(C)c1ccc(-c2nc(-c3ccccc3)c(-c3ccccc3)[nH]2)cc1`: the Activity turned out to be 4.76 s.

`Cc1cccc(-c2nc(-c3ccccc3)c(-c3ccccc3)[nH]2)c1`: the Activity is given as 4.6 s.

As to `Oc1ccc(-c2nc(-c3ccccc3)c(-c3ccccc3)[nH]2)cc1`, the Activity stood at 4.81 s.

In the case of `COc1cccc(-c2nc(-c3ccccc3)c(-c3ccccc3)[nH]2)c1`, the Activity is listed as 5.02 s.

Another test concerns Mus musculus. In words: Antinociceptive activity in ip dosed Swiss albino mouse assessed as latency time by tail flick method. It counts as functional. In a few lines: as §2
In the case of `O=[N+]([O-])c1ccccc1-c1nc(-c2ccccc2)c(-c2ccccc2)[nH]1`, the Activity worked out at 4.09 s.

As for `COc1cc(-c2nc(-c3ccccc3)c(-c3ccccc3)[nH]2)ccc1O`, the Activity came to 4.16 s.

As for `Cc1ccc(-c2nc(-c3ccccc3)c(-c3ccccc3)[nH]2)cc1`, the Activity worked out at 4.14 s.

`CN(C)c1ccc(-c2nc(-c3ccccc3)c(-c3ccccc3)[nH]2)cc1`: the Activity is on record as 4.26 s.

Consider `Cc1cccc(-c2nc(-c3ccccc3)c(-c3ccccc3)[nH]2)c1`, for which the Activity is listed as 4.1 s.

In the case of `Oc1ccc(-c2nc(-c3ccccc3)c(-c3ccccc3)[nH]2)cc1`, the Activity was found to be 4.4 s.

For `COc1cccc(-c2nc(-c3ccccc3)c(-c3ccccc3)[nH]2)c1`, the Activity is on record as 4.12 s.

The test system of another test is Mus musculus. The experiment in a line: Antinociceptive activity in ip dosed Swiss albino mouse assessed as latency time after 60 mins by tail flick method. The format is functional. In a few lines: as §2
Turning to `O=[N+]([O-])c1ccccc1-c1nc(-c2ccccc2)c(-c2ccccc2)[nH]1`, the Activity stood at 4.38 s.

Regarding `COc1cc(-c2nc(-c3ccccc3)c(-c3ccccc3)[nH]2)ccc1O`, the Activity was 7.18 s.

With `Cc1ccc(-c2nc(-c3ccccc3)c(-c3ccccc3)[nH]2)cc1`, the Activity came out at 4.82 s.

On to `CN(C)c1ccc(-c2nc(-c3ccccc3)c(-c3ccccc3)[nH]2)cc1`, for which the Activity is given as 7.93 s.

Regarding `Cc1cccc(-c2nc(-c3ccccc3)c(-c3ccccc3)[nH]2)c1`, the Activity is 5.89 s.

In the case of `Oc1ccc(-c2nc(-c3ccccc3)c(-c3ccccc3)[nH]2)cc1`, the Activity was 8.18 s.

For `COc1cccc(-c2nc(-c3ccccc3)c(-c3ccccc3)[nH]2)c1`, the Activity is given as 6.75 s.

Another test relates to Mus musculus. The experiment in a line: Antinociceptive activity in ip dosed Swiss albino mouse assessed as latency time after 30 mins by tail flick method. The format is functional. In a few lines: as §2
For the molecule `O=[N+]([O-])c1ccccc1-c1nc(-c2ccccc2)c(-c2ccccc2)[nH]1`, the Activity was found to be 4.38 s.

Turning to `COc1cc(-c2nc(-c3ccccc3)c(-c3ccccc3)[nH]2)ccc1O`, the Activity is recorded as 5.57 s.

For `Cc1ccc(-c2nc(-c3ccccc3)c(-c3ccccc3)[nH]2)cc1`, the Activity amounted to 4.82 s.

Regarding `CN(C)c1ccc(-c2nc(-c3ccccc3)c(-c3ccccc3)[nH]2)cc1`, the Activity was found to be 6.32 s.

`Cc1cccc(-c2nc(-c3ccccc3)c(-c3ccccc3)[nH]2)c1`: the Activity is 4.48 s.

As for `Oc1ccc(-c2nc(-c3ccccc3)c(-c3ccccc3)[nH]2)cc1`, the Activity turned out to be 6.79 s.

As for `COc1cccc(-c2nc(-c3ccccc3)c(-c3ccccc3)[nH]2)c1`, the Activity turned out to be 4.56 s.

A further test concerns Rattus norvegicus. In words: Antiinflammatory activity assessed as reduction of carrageenan-induced paw volume in intraperitoneally dosed Wistar rat after 3 hrs. The arrangement: scale not given: the % may be the effect or the level left. It counts as functional. In a few lines:
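Wistar rats of either sex (120–150 g) were dosed ip with compounds at 9.5–12.58 mg/kg in 0.2% Tween suspension. After 1 h, 0.05 ml of 1.0% w/v carrageenan in 0.9% NaCl was injected into the left hind paw. Paw volume was measured by mercury-displacement plethysmometry before injection and at 1, 2 and 3 h. Percent inhibition of the 3 h swelling was calculated.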
For `O=[N+]([O-])c1ccccc1-c1nc(-c2ccccc2)c(-c2ccccc2)[nH]1`, the Activity is reported as 30.24%.

Regarding `COc1cc(-c2nc(-c3ccccc3)c(-c3ccccc3)[nH]2)ccc1O`, the Activity is 58.14%.

`Cc1ccc(-c2nc(-c3ccccc3)c(-c3ccccc3)[nH]2)cc1`: the Activity amounted to 11.63%.

Turning to `CN(C)c1ccc(-c2nc(-c3ccccc3)c(-c3ccccc3)[nH]2)cc1`, the Activity is on record as 69.77%.

In the case of `Cc1cccc(-c2nc(-c3ccccc3)c(-c3ccccc3)[nH]2)c1`, the Activity is recorded as 9.31%.

On to `Oc1ccc(-c2nc(-c3ccccc3)c(-c3ccccc3)[nH]2)cc1`, for which the Activity was determined as 83.73%.

Turning to `COc1cccc(-c2nc(-c3ccccc3)c(-c3ccccc3)[nH]2)c1`, the Activity is recorded as 37.21%.
